Measured values as given in ChEMBL document CHEMBL6071151, “Discovery of Inhibitors Targeting Protein-Protein Interaction between Bacterial RNA Polymerase and NusG as Novel Antimicrobials” (J Med Chem, 2024).

Tests used:
Assay type in all cases: functional
Streptococcus agalactiae = assay: Antimicrobial activity against Streptococcus agalactiae ATCC 12386 assessed as reduction in microbial growth measured after 20 hrs by CLSI based broth microdilution method
Streptococcus pneumoniae [1] = assay: Antimicrobial activity against Streptococcus pneumoniae ATCC 49619 assessed as reduction in microbial growth measured after 20 hrs by CLSI based broth microdilution method
[2] = test system: Staphylococcus saprophyticus; assay: Antimicrobial activity against Staphylococcus saprophyticus ATCC 15305 assessed as reduction in microbial growth measured after 20 hrs by CLSI based broth microdilution method
Streptococcus pneumoniae [3] = assay: Antimicrobial activity against Streptococcus pneumoniae clinical isolate CUHK-X01 assessed as reduction in microbial growth measured after 20 hrs by CLSI based broth microdilution method
Streptococcus pneumoniae [4] = assay: Antimicrobial activity against Streptococcus pneumoniae clinical isolate CUHK-X02 assessed as reduction in microbial growth measured after 20 hrs by CLSI based broth microdilution method
Streptococcus pneumoniae [5] = assay: Antimicrobial activity against Streptococcus pneumoniae NP112 (NR-19213) assessed as reduction in microbial growth measured after 20 hrs by CLSI based broth microdilution method
Acinetobacter baumannii = assay: Antimicrobial activity against Acinetobacter baumannii ATCC 19606 assessed as reduction in microbial growth measured after 20 hrs by CLSI based broth microdilution method
Method in brief: (§1)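 Broth microdilution per CLSI in cation-adjusted Mueller-Hinton broth. Two-fold serial dilutions from 256 to 0.25 μg/mL, inoculum about 5 × 10⁵ CFU/mL. Read after 20 h at 37 °C. MIC is the lowest concentration with no visible growth. Run in duplicate.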

Streptococcus pneumoniae [6] = assay: Antimicrobial activity against Streptococcus pneumoniae TCH8431 (HM-145) assessed as reduction in microbial growth measured after 20 hrs by CLSI based broth microdilution method
Enterobacter cloacae = assay: Antimicrobial activity against Enterobacter cloacae ATCC 13047 assessed as reduction in microbial growth measured after 20 hrs by CLSI based broth microdilution method; method in brief: as §1
Klebsiella pneumoniae = assay: Antimicrobial activity against Klebsiella pneumoniae ATCC 700603 assessed as reduction in microbial growth measured after 20 hrs by CLSI based broth microdilution method; method in brief: as §1
Escherichia coli = assay: Antimicrobial activity against Escherichia coli ATCC 25922 assessed as reduction in microbial growth measured after 20 hrs by CLSI based broth microdilution method; method in brief: as §1
Staphylococcus aureus [7] = assay: Antimicrobial activity against Staphylococcus aureus ATCC 29213 assessed as reduction in microbial growth measured after 20 hrs by CLSI based broth microdilution method; method in brief: as §1
Enterococcus faecalis = assay: Antimicrobial activity against Enterococcus faecalis ATCC 19433 assessed as reduction in microbial growth measured after 20 hrs by CLSI based broth microdilution method; method in brief: as §1
Streptococcus pneumoniae [8] = assay: Antimicrobial activity against Streptococcus pneumoniae clinical isolate CUHK-X03 assessed as reduction in microbial growth measured after 20 hrs by CLSI based broth microdilution method
Pseudomonas aeruginosa = assay: Antimicrobial activity against Pseudomonas aeruginosa ATCC 27853 assessed as reduction in microbial growth measured after 20 hrs by CLSI based broth microdilution method; method in brief: as §1
[9] = test system: Staphylococcus epidermidis; assay: Antimicrobial activity against Staphylococcus epidermidis ATCC 12228 assessed as reduction in microbial growth measured after 20 hrs by CLSI based broth microdilution method
Streptococcus pneumoniae [10] = assay: Antimicrobial activity against Streptococcus pneumoniae clinical isolate CUHK-X04 assessed as reduction in microbial growth measured after 20 hrs by CLSI based broth microdilution method
Streptococcus pyogenes = assay: Antimicrobial activity against Streptococcus pyogenes ATCC 19615 assessed as reduction in microbial growth measured after 20 hrs by CLSI based broth microdilution method
Staphylococcus aureus [11] = assay: Antimicrobial activity against Staphylococcus aureus ATCC 25923 assessed as reduction in microbial growth measured after 20 hrs by CLSI based broth microdilution method; method in brief: as §1

Row | SMILES | MIC (Streptococcus pneumoniae [1]) [µg/mL] | MIC (Streptococcus pneumoniae [4]) [µg/mL] | MIC (Streptococcus pneumoniae [5]) [µg/mL] | MIC (Acinetobacter baumannii) [µg/mL] | MIC (Streptococcus pneumoniae [6]) [µg/mL] | MIC (Enterobacter cloacae) [µg/mL] | MIC (Klebsiella pneumoniae) [µg/mL] | MIC (Escherichia coli) [µg/mL] | MIC (Staphylococcus aureus [7]) [µg/mL] | MIC (Enterococcus faecalis) [µg/mL] | MIC (Streptococcus pneumoniae [8]) [µg/mL] | MIC (Pseudomonas aeruginosa) [µg/mL] | MIC [9] [µg/mL] | MIC (Streptococcus pneumoniae [10]) [µg/mL] | MIC (Streptococcus pyogenes) [µg/mL] | MIC (Staphylococcus aureus [11]) [µg/mL] | MIC (Streptococcus agalactiae) [µg/mL] | MIC [2] [µg/mL] | MIC (Streptococcus pneumoniae [3]) [µg/mL]
1 | CNC(C)[C@@H]1CC[C@@H](N)[C@@H](O[C@H]2[C@H](O)[C@@H](O[C@H]3OC[C@](C)(O)[C@H](NC)[C@H]3O)[C@H](N)C[C@@H]2N)O1.CN[C@@H]1[C@@H](O)[C@@H](O[C@@H]2[C@@H](O)[C@H](O[C@H]3O[C@H](C(C)N)CC[C@H]3N)[C@@H](N)C[C@H]2N)OC[C@]1(C)O.CN[C@@H]1[C@@H](O)[C@@H](O[C@@H]2[C@@H](O)[C@H](O[C@H]3O[C@H](CN)CC[C@H]3N)[C@@H](N)C[C@H]2N)OC[C@]1(C)O (some centres not stated) | 32 | – | – | – | – | – | – | – | – | – | – | – | – | – | – | – | 64 | ≤ 0.062 | 32
2 | OC(CNCCSc1ccccc1C(F)(F)F)CSc1ccc(C(F)(F)F)cc1 (configuration not stated) | 4 | 8 | 8 | > 256 | 4 | > 256 | > 256 | 32 | 8 | 8 | 4 | > 256 | 4 | 8 | 8 | 8 | 8 | 4 | 8
3 | CN[C@H](CC(C)C)C(=O)N[C@H]1C(=O)N[C@@H](CC(N)=O)C(=O)N[C@H]2C(=O)N[C@H]3C(=O)N[C@H](C(=O)N[C@H](C(=O)O)c4cc(O)cc(O)c4-c4cc3ccc4O)[C@H](O)c3ccc(c(Cl)c3)Oc3cc2cc(c3O[C@@H]2O[C@H](CO)[C@@H](O)[C@H](O)[C@H]2O[C@H]2C[C@](C)(N)[C@H](O)[C@H](C)O2)Oc2ccc(cc2Cl)[C@H]1O [VANCOMYCIN] | 1 | – | – | – | – | – | – | – | – | – | – | – | – | – | – | – | 1 | 2 | 0.5
4 | Cc1onc(-c2ccccc2)c1C(=O)N[C@@H]1C(=O)N2[C@@H]1SC(C)(C)[C@@H]2C(=O)O [OXACILLIN] | 2 | – | – | – | – | – | – | – | – | – | – | – | – | – | – | – | 1 | 2 | ≤ 0.062
5 | OC(CNCCNc1ccc(C(F)(F)F)cn1)COCc1ccc(C(F)(F)F)cc1 (configuration not stated) | 16 | – | – | 64 | – | 128 | > 256 | 128 | 32 | 32 | – | > 256 | – | – | – | 32 | – | – | –
6 | OC(CNCCNc1cccc(C(F)(F)F)c1)COc1ccc(C(F)(F)F)cc1 (configuration not stated) | > 256 | – | – | > 256 | – | > 256 | > 256 | > 256 | > 256 | > 256 | – | > 256 | – | – | – | > 256 | – | – | –
7 | OC(CNCCNc1nccc(C(F)(F)F)n1)COc1ccc(C(F)(F)F)cc1 (configuration not stated) | 32 | – | – | 128 | – | > 256 | > 256 | > 256 | 64 | 64 | – | > 256 | – | – | – | 64 | – | – | –
8 | OC(CNCCNc1ccc(C(F)(F)F)cn1)CSCc1ccc(C(F)(F)F)cc1 (configuration not stated) | 16 | – | – | 32 | – | 64 | > 256 | 32 | 8 | 32 | – | > 256 | – | – | – | 16 | – | – | –
9 | OC(CNCCNc1nccc(C(F)(F)F)n1)COc1ccccc1 (configuration not stated) | 128 | – | – | > 256 | – | > 256 | > 256 | > 256 | > 256 | > 256 | – | > 256 | – | – | – | > 256 | – | – | –
10 | O=[N+]([O-])c1ccc(OCC(O)CNCCNc2ncccn2)cc1 (configuration not stated) | > 256 | – | – | > 256 | – | > 256 | > 256 | > 256 | > 256 | > 256 | – | > 256 | – | – | – | > 256 | – | – | –

More lines, main results first:

Row | MIC (Streptococcus pneumoniae [1]) [µg/mL] | MIC (Streptococcus pneumoniae [4]) [µg/mL] | MIC (Streptococcus pneumoniae [5]) [µg/mL] | MIC (Acinetobacter baumannii) [µg/mL] | MIC (Streptococcus pneumoniae [6]) [µg/mL] | MIC (Enterobacter cloacae) [µg/mL] | MIC (Klebsiella pneumoniae) [µg/mL] | MIC (Escherichia coli) [µg/mL] | MIC (Staphylococcus aureus [7]) [µg/mL] | MIC (Enterococcus faecalis) [µg/mL] | MIC (Streptococcus pneumoniae [8]) [µg/mL] | MIC (Pseudomonas aeruginosa) [µg/mL] | MIC [9] [µg/mL] | MIC (Streptococcus pneumoniae [10]) [µg/mL] | MIC (Streptococcus pyogenes) [µg/mL] | MIC (Staphylococcus aureus [11]) [µg/mL] | SMILES | MIC (Streptococcus agalactiae) [µg/mL] | MIC [2] [µg/mL] | MIC (Streptococcus pneumoniae [3]) [µg/mL]
11 | 128 | – | – | 256 | – | 256 | > 256 | 256 | 128 | 256 | – | > 256 | – | – | – | 256 | OC(CNCCNc1ccc(C(F)(F)F)cn1)COCc1ccccc1 (configuration not stated) | – | – | –
12 | 32 | – | – | 128 | – | 256 | > 256 | 64 | 32 | 64 | – | > 256 | – | – | – | 64 | OC(CNCCNc1ccc(C(F)(F)F)cn1)COCc1cccc(C(F)(F)F)c1 (configuration not stated) | – | – | –
13 | 64 | – | – | 256 | – | 256 | > 256 | 128 | 256 | 256 | – | > 256 | – | – | – | 256 | OC(CNCCNc1nccc(C(F)(F)F)n1)COc1ccc(F)c(F)c1 (configuration not stated) | – | – | –
14 | 64 | – | – | 128 | – | 128 | > 256 | 128 | 64 | 128 | – | > 256 | – | – | – | 64 | O=[N+]([O-])c1ccc(OCC(O)CNCCNc2ccccc2C(F)(F)F)cc1 (configuration not stated) | – | – | –
15 | 8 | – | – | 256 | – | 256 | > 256 | 128 | 32 | 32 | – | > 256 | – | – | – | 64 | OC(CNCCNc1ccc(C(F)(F)F)cc1)COc1ccc(C(F)(F)F)cc1 (configuration not stated) | – | – | –
16 | 64 | – | – | > 256 | – | > 256 | > 256 | > 256 | 128 | 256 | – | > 256 | – | – | – | 128 | O=[N+]([O-])c1ccc(OCC(O)CNCCNc2ncccc2C(F)(F)F)cc1 (configuration not stated) | – | – | –
17 | 16 | – | – | 32 | – | 64 | > 256 | 64 | 32 | 16 | – | > 256 | – | – | – | 32 | OC(CNCCNc1ccc(C(F)(F)F)cn1)CNc1ccc(C(F)(F)F)cc1 (configuration not stated) | – | – | –
18 | > 256 | – | – | > 256 | – | > 256 | > 256 | > 256 | > 256 | > 256 | – | > 256 | – | – | – | > 256 | O=[N+]([O-])c1ccc(OCC(O)CNCCNc2ccc(F)cn2)cc1 (configuration not stated) | – | – | –
